Only some compounds are listed: those with a hit (about 2.5% of all), similar ones and a draw of the others.
Exocytosis inh – blocks lytic granule exocytosis. TALL-104 LAMP-1 surface exposure, flow cytometry; cells stimulated with thapsigargin and PMA. inhibition, % at 10 µM. 0.66% of 360,000 active;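 active = inhibition above about 55%, limit read from the data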
Bfl-1 A1 inh – inhibitors of the anti-apoptotic protein A1, read as caspase activation; 0.066% of 330,000 active; AID 2462; MEF A1-2A-BIM cells, Caspase-Glo 3/7 luminescence, 3 h; percent of clofoctol response, vehicle zero; caspase activation, % (concentration not given with the values);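 active = over half of replicate activation scores above 10%, or exactly half above 10 with the replicate mean above 10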
sPLA2-III inh – Inhibits HGIII-sPLA2 liposome hydrolysis, primary screen. AID 743126. inhibition, % at 12.2 µM. 0.56% of 370,000 active. QFRET BODIPY PC-A2 liposome hydrolysis, fluorescence;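 active = inhibition above mean plus 3 SD of compounds lying within the high and low control bounds, cut at about 19% in these data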;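 also: 0% = median of test compound wells and 100% = no enzyme DMSO wells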
MC4R antagonist – antagonists of human melanocortin 4 receptor (MC4R). P32245. MC4R-expressing cells, MTII-stimulated cAMP, LANCE TR-FRET. inhibition, % at 6.5 µM. 0.48% of 360,000 active. AID 540295;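 active = inhibition above its plate's cutoff, the mean of tested wells on that plate plus 3 SD, cut at about 29% in these data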;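 also: 0% = Melanotan II alone and 100% = Melanotan II plus saturating MCL0020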
Target sequence (P32245 whole entry, looked up): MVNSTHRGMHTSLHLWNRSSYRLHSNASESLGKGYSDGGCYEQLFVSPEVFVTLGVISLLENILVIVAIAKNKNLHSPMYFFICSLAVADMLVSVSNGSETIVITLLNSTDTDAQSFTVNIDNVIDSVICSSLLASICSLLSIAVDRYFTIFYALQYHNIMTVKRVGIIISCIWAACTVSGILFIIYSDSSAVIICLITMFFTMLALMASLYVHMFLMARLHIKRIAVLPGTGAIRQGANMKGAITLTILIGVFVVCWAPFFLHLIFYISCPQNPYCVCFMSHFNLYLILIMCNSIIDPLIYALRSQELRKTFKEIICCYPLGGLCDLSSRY
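material = U2OS cells stably expressing human melanocortin 4 receptor (MC4R) | also added = Melanotan II challenge | dosing = single nominal compound dose of 6.5 µM | detection = TR-FRET with Eu-cAMP and labeled anti-cAMP, 671 nm | replication = singlicate | timing = compound 30 min, challenge 1 h, detection 1 h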
NTR1 ag – activates human neurotensin receptor 1 | activation, % at 20 µM | 0.17% of 330,000 active | NTR1-U2OS beta-arrestin-GFP spot imaging, agonist mode;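 active = activation at or above 40% of the spot to cytoplasm intensity ratio, with at least 20 cells analyzed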;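 also: 0% = DMSO without peptide and 100% = 100 nM NTR1 peptide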
Target sequence (P30989 whole entry, looked up): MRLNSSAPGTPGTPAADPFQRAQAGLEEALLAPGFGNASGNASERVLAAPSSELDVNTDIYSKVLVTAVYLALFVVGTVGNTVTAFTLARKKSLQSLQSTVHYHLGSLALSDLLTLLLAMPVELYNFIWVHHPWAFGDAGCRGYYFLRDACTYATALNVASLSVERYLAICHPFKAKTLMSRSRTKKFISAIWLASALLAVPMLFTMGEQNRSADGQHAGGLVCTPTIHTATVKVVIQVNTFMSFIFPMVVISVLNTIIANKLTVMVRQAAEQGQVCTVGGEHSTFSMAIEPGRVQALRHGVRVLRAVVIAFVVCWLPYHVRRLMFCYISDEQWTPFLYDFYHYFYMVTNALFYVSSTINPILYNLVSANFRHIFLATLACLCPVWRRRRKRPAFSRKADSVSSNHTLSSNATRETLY
MC4R barr agon – human MC4R agonism via beta-arrestin. P32245. U2OS MC4R beta-arrestin complementation, luminescence; percent of melanotan II response, DMSO zero. activation, % at 8.9 µM. 0.98% of 360,000 active;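 active = activation above a per-plate cutoff, the mean activation of sample wells on that plate plus 3 SD, cut at about 8% in these data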
U2OS cAMP counter – counter-screen for MC4R antagonists: nonselective cAMP signaling inhibitors; shares compounds with MC4R antagonist; parental U2OS, forskolin cAMP, LANCE TR-FRET; 26% of 1,600 active; inhibition, % at 6.5 µM;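 active = mean inhibition over triplicates above the low-control well mean plus 3 SD, set per campaign, cut at about 13% in these data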;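 also: signal is single emission at 671 nm which falls as cellular cAMP rises; 0% = forskolin-stimulated wells and 100% = buffer without forskolin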
MC4R cAMP antag – human MC4R cAMP antagonism confirmation | shares compounds with MC4R antagonist | MC4R-expressing cells, MTII-stimulated cAMP, TR-FRET | inhibition, % at 6.5 µM | 27% of 1,600 active | AID 602195; in the data active = inhibition above about 29%;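 also: 0% = agonist stimulated wells alone and 100% = agonist stimulated wells plus saturating reference antagonist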
Active calls of the source: *; . = no result given; + = active, no number.

SMILES	Exocytosis inh	Bfl-1 A1 inh	sPLA2-III inh	MC4R antagonist	NTR1 ag	MC4R barr agon	U2OS cAMP counter	MC4R cAMP antag
COc1ccc(C)cc1S(=O)(=O)Nc1ccc(F)cc1	3.8	-0.2	-7.2	4.8	-0.2	-3.0	.	.
Cc1ccc(-c2nnc(Nc3ccc(CC(N)=O)cc3)c3ccccc23)cc1S(N)(=O)=O	9.6	-1.0	15.2	2.3	1.2	-1.9	.	.
O=C(COc1ccccc1)N[C@@H]1c2ccccc2CC[C@H]1OCc1ccccc1	1.0	.	-6.2	-1.6	2.7	1.0	.	.
O=C(CSc1nnc(-c2cnccn2)n1-c1ccccc1)c1ccc(F)cc1	.	.	-33.1	.	.	.	.	.
CC(=O)Nc1ccccc1OCCOc1ccc(Br)cc1	-7.1	0.6	-10.6	35.9*	2.5	-0.9	1.3	-4.5
Cc1nc2ccccn2c(=O)c1NC(=O)COc1ccccc1	-1.4	.	2.5	9.8	.	-0.3	.	.
Cc1ccc2nc(CN(C)C(=O)[C@@H](Cc3ccccc3)NC(=O)[C@H]3O[C@@H](n4cnc(C(N)=O)n4)[C@H](O)[C@@H]3O)[nH]c2c1	.	.	-11.3	.	.	.	.	.
O=C(COC(=O)[C@H](Cc1ccccc1)NC(=O)c1ccco1)NC(c1ccccc1)c1ccccc1	4.2	0.0	-36.8	31.9*	2.3	-0.5	19.8*	36.0*
Cc1ccc(S(=O)(=O)N(C)c2ccc(OCc3cccc(C)c3)cc2)cc1	-1.9	-0.2	-10.3	0.0	0.7	-2.3	.	.
c1ccc(OC2CCN(c3ncnc4sccc34)CC2)cc1	.	.	-0.9	.	.	.	.	.
CC(=O)OC1CCC2(C)C(CCC3C4CC=C(C(C)=O)C4(C)OC(=O)CC32)C1 (stereo not given)	2.6	.	-2.1	42.5*	.	-1.6	31.1*	-19.9
Cc1ccc(NC(=O)c2cc(N3C(=O)C=CC3=O)ccc2N2CCOCC2)cc1	17.6	.	2.2	68.9*	.	-2.0	8.5	50.5*
CC(=O)Nc1cccc(OC(=O)COc2ccc(Br)cc2)c1	-0.6	-0.1	1.3	29.2*	0.5	2.2	-0.8	4.0
O=C(Nc1nc2ccccc2[nH]1)c1ccc(Cl)c(S(=O)(=O)N2CCCC2)c1	2.3	-2.0	.	29.0*	-1.7	-1.4	10.5	7.3
C=C(C)[C@@H]1C2=CC(C(=O)OC)=C(C[C@H](C(=C)C)[C@H]3O[C@H]3C3=C[C@H]1OC3=O)O2	-1.0	.	3.0	36.4*	.	-0.2	13.6*	44.9*
CC1CCN(Cc2nc(-c3ccccc3)no2)CC1	-1.2	-2.2	11.7	2.5	-0.4	-2.1	.	.
Cc1ccc(C2/C(=C(\O)c3c(C)nc4c(C)cccn34)C(=O)C(=O)N2CCN(C)C)o1 (stereo not given)	-3.3	.	6.6	21.9	.	-0.4	.	.
Cc1ccccc1CN1CCCCC(NC(=O)c2ccc(COc3ccccc3)cc2)C1=O (stereo not given)	.	.	-1.2	.	.	.	.	.
COC(=O)Cc1cn(-c2ncc(C(F)(F)F)cc2Cl)c2ccccc12	3.7	-0.7	-7.3	-5.3	0.2	1.8	.	.
CC(C)Nc1nc(Cl)nc(N(C#N)CN2C(=O)c3ccccc3S2(=O)=O)n1	2.2	0.4	2.1	45.9*	8.7	-2.5	14.4*	36.9*
Cc1cccc(/C=N/NC(=O)Cc2ccc(Cl)cc2)c1O	-2.5	1.5	-7.7	-1.2	4.2	0.7	.	.
O=C(/C=C/c1ccc(S(=O)(=O)NCc2ccco2)cc1)N1CCN(c2ccccc2)CC1	1.9	0.5	-23.1	30.6*	0.6	0.7	1.4	-4.0
CC(=O)Nc1cccc(Oc2cc(C#N)c(C#N)cc2N2CCCCCC2)c1	-0.5	0.1	-39.8	33.1*	5.2	-0.1	1.6	10.3
CCn1nnc(-c2ccc(N)cc2)n1	-2.8	0.2	3.8	15.6	-1.9	-1.6	.	.
c1ccc(-c2noc(CN3CCCC(OCc4ccccn4)C3)n2)cc1 (stereo not given)	-0.5	0.4	1.0	31.1*	0.7	0.0	0.8	5.4
SMILES	Exocytosis inh	Bfl-1 A1 inh	sPLA2-III inh	MC4R antagonist	NTR1 ag	MC4R barr agon	U2OS cAMP counter	MC4R cAMP antag
COc1ccc(/C(C)=N/N=C(N)N)c(O)c1	1.1	0.6	0.5	19.3	1.4	-2.2	.	.
Cc1cccc(C(=O)NC2=NCCS2)c1	-5.9	0.7	7.6	33.3*	-0.6	0.6	-1.0	3.9
C[C@H](CO)N1C[C@H](C)[C@@H](CN(C)CC2CCCCC2)Oc2c(NS(=O)(=O)c3cccs3)cccc2C1=O	32.2	4.6	.	6.2	1.0	0.0	.	.
O=C(COC(=O)[C@H](Cc1ccccc1)NC(=O)c1cccs1)NC1CCCCC1	1.6	1.2	-2.4	36.9*	3.1	-1.5	7.8	10.0
COc1cc(/C=N/Nc2nc(Nc3ccc(C)cc3)nc(-n3nc(C)cc3C)n2)cc(OC)c1OC	-1.0	-0.3	-4.9	28.9*	11.3	4.2	7.2	30.5*
COc1ccc(C(=O)OCCN=C2NS(=O)(=O)c3ccccc32)cc1OC	5.6	-0.5	-1.8	30.2*	0.4	1.8	-0.9	-10.1
Nc1[nH]c2cc(C(F)(F)F)ccc2c1C(=O)NCc1ccc(F)cc1	.	.	4.9	.	.	.	.	.
CC1CCN(CC(=O)Nc2ccc(S(=O)(=O)N3CCC(C)CC3)cc2)CC1	7.4	0.3	-8.9	16.1	2.6	1.8	.	.
Cc1cccc2c1NC(=O)/C2=C\C(=O)c1cccs1	4.4	0.0	10.8	30.3*	28.2	-1.4	3.3	4.3
COc1ccc(OC(=O)Cc2cccc3ccccc23)cc1	-12.7	-0.2	3.2	1.8	.	1.5	.	.
CCOC(=O)c1sc(NC(=O)c2ccc(S(=O)(=O)N3CCCCCC3)cc2)nc1-c1ccccc1	5.0	1.5	0.6	32.4*	4.1	-0.9	-5.6	0.4
COc1ccc(C[N+]2=C(N)N[C@@]3(C=C(C)Cn4c(=O)n(-c5ccccc5)c(=O)n43)C2)c(OC)c1	.	.	-7.1	.	.	.	.	.
O=C(COC(=O)c1cnc(Cl)c(Cl)c1)NC1CCCC1	26.3	.	12.7	29.4*	.	-1.0	22.1*	32.6*
COc1ccc(OC)c(Cc2nnc(CCC(=O)N3CCCCC3c3nccs3)o2)c1 (stereo not given)	-5.3	1.4	.	29.9*	2.9	0.7	-5.4	-20.9
CCOc1ccc(-n2c(COc3ccccc3)nnc2SCc2nc3ccccc3[nH]2)cc1	.	.	-21.1	.	.	.	.	.
Cc1c(-c2ccc(F)cc2)nc(N)c(C#N)c1-c1cccnc1	0.6	0.5	-2.9	10.4	1.6	0.6	.	.
O=C1NC[C@H](c2ccccc2)OC(=O)[C@@H](Cc2ccc(F)cc2)C/C=C\C[C@H]1CC(=O)N(CCO)Cc1ccccc1	-7.0	0.5	-48.7	45.5*	9.7	-1.1	2.1	22.1
